What was measured:
[1] = Cytotoxicity against human HuH7 cells after 24 hrs; assay type: cell-based, Huh-7
Hepatitis C virus = experiment: Antiviral activity against HCV1b infected in human HuH7 cells assessed as inhibition of viral replication after 24 hrs; assay type: functional, organism-based, Hepacivirus hominis; details: genotype 1b, Huh-7, 24 h
[2] = Half life in Sprague-Dawley rat at 25 mg/kg, po; assay type: ADME, organism-based; set-up: dose 25 mg/kg, route oral; details: in vivo
How it was run: (§1)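 Male rats (330–380 g, 9–10 weeks old, n = 3) were given the compound as a solution in DMA/propylene glycol (20:80, v/v), either iv at 5 mg/kg or po at 25 mg/kg. Rats were fasted and had jugular-vein cannulae. Blood was sampled at 0, 2, 5 (iv only) and 15 min, 30 min, and 1, 2, 4, 6, 8 and 24 h. Plasma was assayed by HPLC–MS/MS and analysed non-compartmentally.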

[3] = Half life in Sprague-Dawley rat at 5 mg/kg, iv; assay type: ADME, organism-based; set-up: dose 5 mg/kg, route intravenous; details: in vivo; how it was run: as §1
[4] = AUC in Sprague-Dawley rat at 5 mg/kg, iv; assay type: ADME, organism-based; set-up: dose 5 mg/kg, route intravenous; details: plasma; how it was run: as §1
[5] = Oral bioavailability in Sprague-Dawley rat at 25 mg/kg; assay type: ADME, organism-based; details: in vivo; how it was run: as §1
[6] = Clearance in Sprague-Dawley rat at 5 mg/kg, iv; assay type: ADME, organism-based; set-up: dose 5 mg/kg, route intravenous; details: in vivo; how it was run: as §1
[7] = Tmax in Sprague-Dawley rat at 25 mg/kg, po; assay type: ADME, organism-based; set-up: dose 25 mg/kg, route oral; details: in vivo; how it was run: as §1
[8] = AUC in Sprague-Dawley rat at 25 mg/kg, po; assay type: ADME, organism-based; set-up: dose 25 mg/kg, route oral; details: plasma; how it was run: as §1
[9] = Volume of distribution at steady state in Sprague-Dawley rat at 5 mg/kg, iv; assay type: ADME, organism-based; set-up: dose 5 mg/kg, route intravenous; details: in vivo, read-out: Vdss; how it was run: as §1
[10] = Cmax in Sprague-Dawley rat at 25 mg/kg, po; assay type: ADME, organism-based; set-up: dose 25 mg/kg, route oral; details: in vivo; how it was run: as §1

| EC50 (Hepatitis C virus) [µM] | SMILES | CC50 at 24 h [1] [µM] | also measured |
| --- | --- | --- | --- |
| > 50 | CNC(=S)Nc1ccc2c(c1)Cc1cc(Br)ccc1-2 | > 50 | – |
| 7.55 | CCn1c2ccccc2c2cc(NC(N)=S)ccc21 | > 50 | – |
| 0.3 | NC(=S)Nc1ccc2c(c1)Cc1cc(Br)ccc1-2 | > 50 | half-life [2]: 3.8 h; half-life [3]: 2.6 h; AUC [4]: 4940 ng·h/mL; bioavailability [5]: 1.2%; clearance [6]: 17 mL/min/kg; Tmax [7]: 0.7 h; AUC [8]: 294 ng·h/mL; Vd [9]: 2.8 L/kg; Cmax [10]: 106 ng/mL |
| > 50 | NC(=O)Nc1ccc2c(c1)Cc1cc(Br)ccc1-2 | > 50 | – |
| > 50 | S=C(NCc1ccccc1)Nc1ccc2c(c1)Cc1cc(Br)ccc1-2 | > 50 | – |
| > 50 | NC(=S)Nc1ccc2cn[nH]c2c1 | > 50 | – |
| 0.57 | NC(=S)Nc1ccc2c(c1)C(=O)c1cc(Br)ccc1-2 | > 50 | half-life [2]: 1.7 h; half-life [3]: 1.4 h; AUC [4]: 655 ng·h/mL; bioavailability [5]: 1.3%; clearance [6]: 127 mL/min/kg; Tmax [7]: 0.25 h; AUC [8]: 43 ng·h/mL; Vd [9]: 2 L/kg; Cmax [10]: 65.3 ng/mL |
| – | NC(=S)Nc1cccc(Oc2ccccc2)c1 | > 50 | – |
| 0.42 | CCCNc1ccc2c(c1)Cc1cc(NC(N)=S)ccc1-2 | > 50 | – |
| 2.09 | NC(=S)Nc1ccc2c(c1)Cc1ccccc1-2 | > 50 | – |
| 0.44 | CCCN(CCC)c1ccc2c(c1)Cc1cc(NC(N)=S)ccc1-2 | 19.5 | – |
| > 50 | NC(=S)Nc1ccc2c(c1)Cc1cc(N)ccc1-2 | > 50 | – |
| 0.49 | NC(=S)Nc1ccc2c(c1)Cc1cc(NCc3ccccc3)ccc1-2 | > 50 | – |
| > 50 | NC(=S)Nc1ccc2oc(=O)c3ccccc3c2c1 | > 50 | – |
| 0.83 | CCN(CC)c1ccc2c(c1)Cc1cc(NC(N)=S)ccc1-2 | > 50 | – |
| 15.4 | S=C(Nc1ccc2c(c1)Cc1cc(Br)ccc1-2)Nc1cccc2ccccc12 | > 50 | – |
| 5.51 | COc1cc2c(cc1NC(N)=S)oc1ccccc12 | > 50 | – |
| > 50 | CCNC(=S)Nc1ccc2c(c1)Cc1cc(Br)ccc1-2 | > 50 | – |
| > 50 | NC(=S)Nc1ccc2c(c1)N1CCN=C1S2 | > 50 | – |
| 34.1 | S=C(Nc1ccc(N2CCOCC2)cc1)Nc1ccc2c(c1)Cc1cc(Br)ccc1-2 | 18.1 | – |
| 0.39 | NC(=S)Nc1ccc2c(c1)Cc1cc(N(Cc3ccccc3)Cc3ccccc3)ccc1-2 | 35.6 | – |
| 0.72 | CCCCN(CCCC)c1ccc2c(c1)Cc1cc(NC(N)=S)ccc1-2 | 40.7 | – |
| > 50 | NC(=S)Nc1ccc2[nH]ncc2c1 | > 50 | – |
| 42.8 | S=C(Nc1ccccc1)Nc1ccc2c(c1)Cc1cc(Br)ccc1-2 | 46.2 | – |
| > 50 | NC(=S)Nc1ccc2nn[nH]c2c1 | > 50 | – |
| 1.11 | CN(C)c1ccc2c(c1)Cc1cc(NC(N)=S)ccc1-2 | > 50 | – |
| 21 | NC(=S)Nc1ccc2c(c1)-c1ccccc1C2=O | > 50 | – |
| 0.38 | CCCCNc1ccc2c(c1)Cc1cc(NC(N)=S)ccc1-2 | > 50 | – |
| > 50 | S=C(Nc1cccnc1)Nc1ccc2c(c1)Cc1cc(Br)ccc1-2 | 19.7 | – |
